# Laboratory results published in ChEMBL document CHEMBL1152809, “Structure-activity relationships of orotidine-5'-monophosphate decarboxylase inhibitors as anticancer agents” (J Med Chem, 2009).
# Activity calls are given as the source filed them. The calls are words filed in the database; no cut-off is given here.
# Key:
# PC-3 = experiment: Antitumor activity against human PC3 cells up to 50 uM after 3 days by WST1 assay; format: functional, cell-based
# How it was run: (§1)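 Cell lines grown in Iscove's MDM with 5% FCS, 50 µM 2-mercaptoethanol, penicillin and streptomycin; suspension lines kept at 0.5-1.5 × 10^6 cells/mL, adherent lines subconfluent. Cells seeded in triplicate at 10^4 cells/100 µL. Compounds were dissolved in water and added immediately at 0 to 100 µM final. WST.1 read at 440 nm on day 3; IC50 taken from OD versus concentration plots.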
# OVCAR-4 = experiment: Antitumor activity against human OVCAR4 cells after 3 days by WST1 assay; format: functional, cell-based; conditions: for IC50: OVCAR-4, 72 h; how it was run: as §1
# SNB-19 = experiment: Antitumor activity against human SNB19 cells up to 50 uM after 3 days by WST1 assay; format: functional, cell-based; how it was run: as §1
# [1] = Antitumor activity against human LOX cells after 3 days by WST1 assay; format: functional, cell-based; conditions: 72 h; how it was run: as §1
# [2] = Antitumor activity against human OCI-AML1 cells after 3 days by WST1 assay; format: functional, cell-based; conditions: ML1, 72 h; how it was run: as §1
# MDA-MB-468 = experiment: Antitumor activity against human MDA468 cells up to 50 uM after 3 days by WST1 assay; format: functional, cell-based; how it was run: as §1
# [3] = Antitumor activity against human OCI-My 2 cells after 3 days by WST1 assay; format: functional, cell-based; conditions: 72 h; how it was run: as §1
# [4] = Antitumor activity against human SKW3 cells after 3 days by WST1 assay; format: functional, cell-based; conditions: SKW3, 72 h; how it was run: as §1
# [5] = Antitumor activity against human MDA468 cells after 3 days by WST1 assay; format: functional, cell-based; conditions: MDA-MB-468, 72 h; how it was run: as §1
# OCI-AML2 = experiment: Antitumor activity against human OCI-AML2 cells after 3 days by WST1 assay; format: functional, cell-based; conditions: OCI-AML2, 72 h; how it was run: as §1
# [6] = Cytotoxicity against human CCD-967 cells up to 50 uM after 3 days by WST1 assay; format: cell-based; conditions: ccd-967, 72 h
# How it was run: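 Cells grown in Iscove's MDM with 5% FCS, 50 µM 2-mercaptoethanol and antibiotics, kept subconfluent if adherent. Seeded in triplicate at 10^4 cells/100 µL with compounds (in water) added at once, 0 to 100 µM final. WST.1 formazan read at 440 nm on day 3; IC50 from OD versus concentration.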
# [7] = Antitumor activity against human OCI-LY7 cells after 3 days by WST1 assay; format: functional, cell-based; conditions: OCI-Ly7, 72 h; how it was run: as §1
# Hs-578T = experiment: Antitumor activity against human Hs 578T cells up to 50 uM after 3 days by WST1 assay; format: functional, cell-based; how it was run: as §1
# MCF7 [8] = experiment: Antitumor activity against human MCF7 cells up to 50 uM after 3 days by WST1 assay; format: functional, cell-based; how it was run: as §1
# T47D = experiment: Antitumor activity against human T47D cells up to 50 uM after 3 days by WST1 assay; format: functional, cell-based; how it was run: as §1
# MCF7 [9] = experiment: Antitumor activity against human MCF7 cells after 3 days by WST1 assay; format: functional, cell-based; conditions: MCF7, 72 h; how it was run: as §1
# COLO 205 = experiment: Antitumor activity against human COLO205 cells after 3 days by WST1 assay; format: functional, cell-based; conditions: for IC50: COLO 205, 72 h; how it was run: as §1
Structure (SMILES),IC50 (OVCAR-4),IC50 (OCI-AML2),IC50 (MCF7 [9]),IC50 (COLO 205),Activity (PC-3),Activity (SNB-19),IC50 [1],IC50 [2],Activity (MDA-MB-468),IC50 [3],IC50 [4],IC50 [5],Activity [6],IC50 [7],Activity (Hs-578T),Activity (MCF7 [8]),Activity (T47D),Activity (OVCAR-4),Activity (COLO 205)
O=c1[nH]c(=O)n([C@@H]2O[C@H](CO)[C@@H](O)[C@H]2O)cc1F [5-FLUOROURIDINE],–,–,–,–,inactive,inactive,–,–,inactive,–,–,–,Not Active,–,inactive,inactive,inactive,–,–
Nc1cc(=O)[nH]c(=O)n1[C@@H]1O[C@H](CO)[C@@H](O)[C@H]1O,> 50 µM,> 50 µM,> 50 µM,> 50 µM,inactive,inactive,> 50 µM,> 50 µM,inactive,> 50 µM,> 50 µM,> 50 µM,Not Active,> 50 µM,inactive,inactive,inactive,–,–
O=c1cc(I)n([C@@H]2O[C@H](CO)[C@@H](O)[C@H]2O)c(=O)[nH]1,> 50 µM,> 50 µM,> 50 µM,> 50 µM,inactive,inactive,> 50 µM,15.3 µM,inactive,27.8 µM,18.9 µM,> 50 µM,Not Active,> 50 µM,inactive,inactive,inactive,–,–
O=c1[nH]c(=O)n([C@@H]2O[C@H](CO)[C@@H](O)[C@H]2O)c(I)c1Br,> 50 µM,> 50 µM,> 50 µM,> 50 µM,inactive,inactive,> 50 µM,> 50 µM,inactive,> 50 µM,> 50 µM,> 50 µM,Not Active,> 50 µM,inactive,inactive,inactive,–,–
CN(C)c1cc(=O)[nH]c(=O)[nH]1,> 50 µM,> 50 µM,> 50 µM,> 50 µM,inactive,inactive,> 50 µM,> 50 µM,inactive,> 50 µM,> 50 µM,> 50 µM,Not Active,> 50 µM,inactive,inactive,inactive,–,–
Cc1cc(=O)[nH]c(=O)n1[C@@H]1O[C@H](CO)[C@@H](O)[C@H]1O,> 50 µM,> 50 µM,> 50 µM,> 50 µM,inactive,inactive,> 50 µM,> 50 µM,inactive,> 50 µM,> 50 µM,> 50 µM,Not Active,> 50 µM,inactive,inactive,inactive,–,–
[N-]=[N+]=Nc1cc(=O)[nH]c(=O)n1[C@@H]1O[C@H](CO)[C@@H](O)[C@H]1O,> 50 µM,> 50 µM,> 50 µM,> 50 µM,inactive,inactive,> 50 µM,> 50 µM,inactive,> 50 µM,> 50 µM,> 50 µM,Not Active,> 50 µM,inactive,inactive,inactive,–,–
O=c1cc(NO)n([C@@H]2O[C@H](CO)[C@@H](O)[C@H]2O)c(=O)[nH]1,–,> 50 µM,> 50 µM,–,inactive,inactive,> 50 µM,> 50 µM,inactive,> 50 µM,> 50 µM,> 50 µM,Not Active,> 50 µM,inactive,inactive,inactive,inactive,inactive

# Continued, in another order:
IC50 (OVCAR-4),IC50 (OCI-AML2),IC50 (MCF7 [9]),IC50 (COLO 205),Structure (SMILES),Activity (PC-3),Activity (SNB-19),IC50 [1],IC50 [2],Activity (MDA-MB-468),IC50 [3],IC50 [4],IC50 [5],Activity [6],IC50 [7],Activity (Hs-578T),Activity (MCF7 [8]),Activity (T47D),Activity (OVCAR-4),Activity (COLO 205)
> 50 µM,> 50 µM,> 50 µM,> 50 µM,N#Cc1cc(=O)[nH]c(=O)n1[C@@H]1O[C@H](CO)[C@@H](O)[C@H]1O,inactive,inactive,> 50 µM,> 50 µM,inactive,> 50 µM,> 50 µM,> 50 µM,Not Active,> 50 µM,inactive,inactive,inactive,–,–
> 50 µM,11.7 µM,4.4 µM,> 50 µM,CC(=O)OC[C@H]1O[C@@H](n2c(I)cc(=O)[nH]c2=O)[C@H](O)[C@@H]1O,inactive,inactive,1.1 µM,15.2 µM,inactive,1.3 µM,1.6 µM,> 50 µM,Not Active,36.2 µM,inactive,–,inactive,–,–
–,–,31.4 µM,–,CCc1c(F)c(=O)[nH]c(=O)n1[C@@H]1O[C@H](CO)[C@@H](O)[C@H]1O,inactive,inactive,4.5 µM,2.1 µM,–,1.4 µM,1.2 µM,5.3 µM,Not Active,1.9 µM,inactive,–,inactive,–,–
> 50 µM,> 50 µM,> 50 µM,> 50 µM,CNc1cc(=O)[nH]c(=O)n1[C@@H]1O[C@H](CO)[C@@H](O)[C@H]1O,inactive,inactive,> 50 µM,> 50 µM,inactive,> 50 µM,> 50 µM,> 50 µM,Not Active,> 50 µM,inactive,inactive,inactive,–,–
> 50 µM,> 50 µM,> 50 µM,> 50 µM,O=c1[nH]c(=O)n([C@@H]2O[C@H](CO)[C@@H](O)[C@H]2O)c(I)c1F,inactive,inactive,> 50 µM,> 50 µM,inactive,> 50 µM,> 50 µM,> 50 µM,Not Active,> 50 µM,inactive,inactive,inactive,–,–
> 50 µM,> 50 µM,> 50 µM,> 50 µM,O=c1cc(O)n([C@@H]2O[C@H](CO)[C@@H](O)[C@H]2O)c(=O)[nH]1,inactive,inactive,> 50 µM,> 50 µM,inactive,> 50 µM,> 50 µM,> 50 µM,Not Active,> 50 µM,inactive,inactive,inactive,–,–
> 50 µM,> 50 µM,> 50 µM,> 50 µM,COC(=O)c1cc(=O)[nH]c(=O)n1[C@@H]1O[C@H](CO)[C@@H](O)[C@H]1O,inactive,inactive,> 50 µM,> 50 µM,inactive,42.3 µM,> 50 µM,> 50 µM,Not Active,> 50 µM,inactive,inactive,inactive,–,–
> 50 µM,16 µM,> 50 µM,> 50 µM,O=c1cnn([C@@H]2O[C@H](COP(=O)(O)O)[C@@H](O)[C@H]2O)c(=O)[nH]1 [6-AZA-URIDINE MONOPHOSPHATE],inactive,inactive,6.7 µM,6.1 µM,inactive,18.7 µM,2.8 µM,> 50 µM,Not Active,> 50 µM,inactive,inactive,inactive,–,–
